One may read the IC50 as the concentration that inhibits the measured activity by half. Lower therefore signals higher potency.

The subject of one experiment is HepG2. The experiment in a line: Cytotoxicity against human HepG2 cells up to 72 uM after 24 to 48 hrs by MTT assay. In kind it is functional, cell-based. The procedure, abridged:
(§1)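 Cells seeded at 10^4 cells cm−2 and left 24 h to adhere. Exposed 24 or 48 h to fresh medium containing compound from DMSO (1 μL per 100 μL) at final 3 and 30 μg mL−1. MTT added at 0.5 mg mL−1, formazan dissolved in DMSO, absorbance read at 550 nm. Triplicate.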
On the technique in general: Tetrazolium dyes change colour on reduction, which living cells bring about.

For the next experiment, the system named is RKO. The experiment in a line: Cytotoxicity against human RKO cells up to 72 uM after 24 to 48 hrs by MTT assay. In kind it is functional, cell-based. The procedure, abridged: as §1
The subject of another experiment is MG-63. The experiment in a line: Cytotoxicity against human MG63 cells up to 72 uM after 24 to 48 hrs by MTT assay. In kind it is functional, cell-based. The procedure, abridged:
as §1

The test system of another experiment is T47D. The experiment in a line: Cytotoxicity against human T47D cells up to 72 uM after 24 to 48 hrs by MTT assay. The format is functional, cell-based. In a few lines: as §1
The next experiment has as its system SH-SY5Y. The experiment in a line: Cytotoxicity against human SH-SY5Y cells up to 72 uM after 24 to 48 hrs by MTT assay. In kind it is functional, cell-based. In a few lines:
as §1

The test system of another experiment is Caco-2. The experiment in a line: Cytotoxicity against human Caco2 cells up to 72 uM after 24 to 48 hrs by MTT assay. The format is functional, cell-based. The procedure, abridged:
as §1

The subject of another experiment is HT-29. The experiment in a line: Cytotoxicity against human HT-29 cells up to 72 uM after 24 to 48 hrs by MTT assay. The format is functional, cell-based. The procedure, abridged:
as §1

Experiment [1] relates to Plasmodium falciparum. The experiment in a line: Antimalarial activity against Plasmodium falciparum 3D7 infected in human erythrocytes after 48 hrs by SYBR Green-1 dye based assay. The format is functional, organism-based. Particulars: 3D7, 48 h. The procedure, abridged: (§2)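 Asexual parasites kept on human erythrocytes in RPMI 1640 with 25 mM HEPES, […] hypoxanthine and 10% AlbuMAX II, pH 7.2. Cultures held at 37 °C under 5% O2 and 3−5% CO2 in N2, and sorbitol-synchronized. SYBR Green I fluorescence read at ex 485/em 535 nm. Percent survival vs untreated; IC50 by nonlinear regression.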

In experiment [2] the test system is Plasmodium falciparum. The experiment in a line: Antimalarial activity against Plasmodium falciparum Dd2 infected in human erythrocytes after 48 hrs by SYBR Green-1 dye based assay. In kind it is functional, organism-based. As to conditions: Dd2, 48 h. The procedure, abridged:
as §2

Calls of active or inactive are those of the source. No cut-off for these calls is given here.

In the case of `CCCCCCCCCCCCCCCc1c(O)c(OC)cc(OC)c1Cl`, the outcome in the experiment on HepG2, in the experiment on RKO, in the experiment on MG-63, in the experiment with T47D, with SH-SY5Y and in the experiment on Caco-2 was inactive. The result with HT-29 was inactive. Also, the IC50 in the experiment with Plasmodium falciparum [1] is 1500 nM; with Plasmodium falciparum [2] it was 2300 nM.
With `CCCCCCCCCCCCCCCc1cc(OC)cc(OC)c1O`, the results for the half-inhibitory concentration (IC50) in the experiment on Plasmodium falciparum [1] and with Plasmodium falciparum [2] were 2100 nM and 2300 nM, respectively.
